IMP-1 inh-1 – blocks Pseudomonas aeruginosa IMP-1 metallo-beta-lactamase; purified IMP-1, nitrocefin hydrolysis, epi-absorbance fluorescence; inhibition, % at 5.6 µM; hit rate 0.45% among 290,000;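 active = inhibition above the mean plus 3 SD of all compounds in the same screening run, cut at about 4.5% in these data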;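 note: 0% = IMP-1 with DMSO and 100% = DMSO wells lacking enzyme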
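system = purified recombinant IMP-1 beta-lactamase | amount = 0.2 nM IMP-1, as dispensed | medium = HEPES buffer pH 7.1 with ZnSO4 and Brij 35 | times = 25 °C, 15 min preincubation, 25 min reaction | detection = plate fluorescence quenching by hydrolysis product, ex 480/em 530 nm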
HCV core dimer – blocks dimerization of HCV core protein; AID 1899; hit rate 0.33% among 300,000; inhibition, % at 5 µM; TR-FRET GST/Flag-core106 dimerization, 1536-well;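 active = inhibition above the mean of all tested compounds plus 3 SD, set per screening campaign, cut at about 45% in these data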
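Assay system: Tagged HCV core106 pair (GST and Flag) | Buffer or medium: KF-containing HEPES buffer, pH 7.45, DTT, CHAPS, BSA | Also added: Eu donor and XL665 acceptor anti-tag antibodies | Dosing: One concentration, 5 µM, in 0.5% DMSO | Timing: 4 h at 22.5 °C | Technique: TR-FRET 671 and 617 nm emission | Repeats: Singlicate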
NadD inh – inhibitors of Staphylococcus aureus NadD. AID 602399. inhibition, % at 20 µM. purified NadD enzyme, colorimetric absorbance read-out. hit rate 0.78% among 360,000; in the data active = inhibition above about 26%
VIM-2 inhibitor – blocks Pseudomonas aeruginosa VIM-2 metallo-beta-lactamase | purified VIM-2, nitrocefin hydrolysis, epi-absorbance fluorescence | AID 1527 | hit rate 0.89% among 290,000 | inhibition, % at 5.6 µM;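 active = inhibition above the mean of all tested compounds plus 3 SD, cutoff set per screening run, cut at about 7.5% in these data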;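 note: red hydrolysis product quenches plate fluorescence so inhibitors raise well fluorescence; 0% = enzyme with DMSO and 100% = DMSO without enzyme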
IMP-1 inh-2 – blocks IMP-1 metallo-beta-lactamase in VIM-2 selectivity screen | inhibition, % at 5.6 µM | shares compounds with VIM-2 inhibitor | purified IMP-1, nitrocefin hydrolysis, epi-absorbance fluorescence | 1,300 tested, under 10 active | AID 1856; call rule not given here;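 note: 0% = enzyme with vehicle and 100% = vehicle without enzyme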
VIM-2 FRET ctr – inhibits VIM-2 in FRET assay to exclude epi-absorbance artifacts | shares compounds with VIM-2 inhibitor | inhibition, % at 5.6 µM | purified VIM-2, CCF2 FRET substrate hydrolysis | hit rate 23% among 1,300;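 active = inhibition above the mean of all tested compounds plus 3 SD, cut at about 19% in these data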;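 note: 0% = VIM-2 plus DMSO and 100% = no enzyme wells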
TEM-1 counter – selectivity counter-screen for VIM-2 inhibitors: E. coli TEM-1 inhibitors; Purified TEM-1, nitrocefin hydrolysis, epi-absorbance fluorescence; AID 1866; hit rate 3% among 1,300; inhibition, % at 5.6 µM; shares compounds with VIM-2 inhibitor;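 active = inhibition above that campaign's mean inhibition plus 3 SD, cut at about 0.46% in these data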;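 note: 0% = TEM-1 with DMSO and 100% = TEM-1 with 100 µM potassium clavulanate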
Target sequence (P62593 whole entry, looked up): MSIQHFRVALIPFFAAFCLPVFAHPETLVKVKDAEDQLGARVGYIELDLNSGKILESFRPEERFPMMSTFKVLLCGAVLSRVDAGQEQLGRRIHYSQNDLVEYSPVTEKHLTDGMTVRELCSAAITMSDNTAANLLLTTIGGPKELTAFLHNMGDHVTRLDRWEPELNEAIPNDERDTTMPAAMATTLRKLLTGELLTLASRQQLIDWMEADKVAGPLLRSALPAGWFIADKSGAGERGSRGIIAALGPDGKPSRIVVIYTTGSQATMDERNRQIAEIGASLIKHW
VIM-2 confirm 2 – confirmation of P. aeruginosa VIM-2 metallo-beta-lactamase inhibitors; shares compounds with VIM-2 inhibitor; purified VIM-2, nitrocefin hydrolysis, epi-absorbance; inhibition, % at 5.6 µM; hit rate 96% among 1,300; AID 2187;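 active = inhibition of the VIM-2 beta-lactamase enzyme above about 11% from the earlier first-round screen, limit read from the data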;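 note: 0% = VIM-2 with DMSO and 100% = buffer wells without enzyme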
* = called active by the depositor; nt = no result shown. This is a sample that favours compounds with a hit; in the whole collection about 1.9% have one here.

SMILES	IMP-1 inh-1	HCV core dimer	NadD inh	VIM-2 inhibitor	IMP-1 inh-2	VIM-2 FRET ctr	TEM-1 counter	VIM-2 confirm 2
CCOc1ccc(NC(=O)CN(C)C(=O)c2c(-c3ccccc3Cl)noc2C)cc1OCC	nt	1	-5	nt	nt	nt	nt	nt
Nc1nc(/C=C/c2cccnc2)nc(-c2ccccc2O)n1	-1	5	-12	23*	-3	-4	-7	60*
Cc1ccc(CO/N=C/C2=C(Cl)c3ccccc3CC2)cc1	-3	1	2	-2	nt	nt	nt	nt
Cc1ccc(Nc2cc(C)nc3nc(C)nn23)cc1	-5	-5	-5	8	nt	nt	nt	nt
CN1CCN(C(=O)CSc2nc(-c3cccs3)ccc2C#N)CC1	-2	53*	6	28*	-3	4	-7	50*
COc1ccc(CNC(=O)C(C)OC(=O)c2cccs2)cc1 (stereo not drawn)	-2	-4	-11	-2	nt	nt	nt	nt
Cc1ccc(NC(=O)NCc2cccn2C)cc1C	-4	2	-3	-3	nt	nt	nt	nt
Cc1c(OC(C)C(=O)NCc2ccncc2)ccc2c3c(c(=O)oc12)CCC3 (stereo not drawn)	-1	-2	-4	23*	-2	-5	-11	36*
CC1CCCC(C)N1C(=O)CSc1nnc(NC(=O)c2cccs2)s1 (stereo not drawn)	-2	0	-1	20*	-4	52*	-6	37*
Cc1cc([N+](=O)[O-])c(C)cc1-c1ccc(/C=N/NC(=O)Cn2nnnc2N)o1	-4	5	13	33*	-3	-11	-3	42*
CCNC(=O)NC(=O)CSc1cccc(C(F)(F)F)c1	0	0	3	-3	nt	nt	nt	nt
O=C(COc1ccc2c3c(c(=O)oc2c1)CCC3)NCCCN1CCOCC1	0	1	5	24*	-3	3	-6	31*
COCC1CCCCN1C(=O)c1ccc(OC2CCN(Cc3ccccn3)CC2)cc1 (stereo not drawn)	-1	6	4	-2	nt	nt	nt	nt
COc1ccccc1CNC(=O)c1sccc1-c1ccccc1	-3	14	-4	0	nt	nt	nt	nt
CC(C)(C)c1ccc(Oc2coc3cc(OCC(=O)O)ccc3c2=O)cc1	-1	6	-5	0	nt	nt	nt	nt
CN(/N=C/c1cccc(Br)c1)C1=NS(=O)(=O)c2ccccc21	-2	nt	1	16*	-3	-3	-8	23*
CCN1CCN(c2ccc(N=Cc3ccc(O)cc3O)cc2)CC1	-5	-1	11	27*	-7	-3	-10	45*
O=C1Nc2cc(C(=O)NCCCN3CCCC3)ccc2S/C1=C/c1cccc(Cl)c1	nt	nt	-1	nt	nt	nt	nt	nt
Cc1nnc(SCC2=C(C(=O)O)N3C(=O)C(NC(=O)COc4ccccc4)C3SC2)s1 (stereo not drawn)	nt	nt	7	nt	nt	nt	nt	nt
Cn1c(=O)c2sccc2n2c(CCCC(=O)N3CCN(c4ccccn4)CC3)nnc12	-4	-1	3	13*	-3	-1	-6	20*
Cn1c(=O)c2c(SCC(=O)N3CCCCC3)nc(-c3ccccc3F)nc2n(C)c1=O	-1	9	-5	6	nt	nt	nt	nt
O=C(Nc1ccc(N2CCN(Cc3ccccc3)CC2)cc1)c1ncn[nH]1	-1	-5	6	13*	-4	-1	-6	25*
Cc1ccc(S(=O)(=O)N(C)C)cc1NC(=O)CSc1ccc2c(c1)OCCO2	nt	3	-5	nt	nt	nt	nt	nt
COc1cnc(-c2ccccn2)nc1Oc1ccccc1Cl	-2	-3	4	17*	-4	-26	-4	46*
CN(C)S(=O)(=O)c1cccc(NC(=S)N/N=C/C(c2ccccc2)c2ccccc2)c1	-6	9	10	21*	-3	35*	-8	23*
Cc1ccc(-n2c(SCC(=O)O)nc3sc4c(c3c2=O)CC(C)(C)SC4)cc1	nt	nt	-3	nt	nt	nt	nt	nt
COc1ccccc1CNC(=O)[C@H](C)NC(=O)C1CCN(C(=O)[C@@H](N)C(C)C)CC1	-5	-2	-1	-2	nt	nt	nt	nt
O=C(NCCN1CCOCC1)c1cccn2c(=O)c3c4c(sc3nc12)CCCC4	-1	4	nt	17*	-3	-1	-8	47*
C[C@H]1CN([C@@H](C)CO)C(=O)CCCn2cc(nn2)CO[C@@H]1CN(C)S(=O)(=O)c1ccc(Oc2ccccc2)nc1	nt	nt	3	nt	nt	nt	nt	nt

From PubChem BioAssay
